{"source": "ChEMBL document CHEMBL5724801", "about": "“EUbOPEN Chemogenomics Library - Multiplex” (2024)", "key": {"[1]": {"system": "HEK-293T", "test": "Multiplex assay against HEK293T", "format": "toxicity, cell-based", "conditions": "human", "method_in_brief": "(§1)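 On a CQ1 microscope at 37°C and 5% CO2, live cells were imaged after compound addition. They had been stained at seeding with Hoechst33342, BioTracker Green Microtubule Cytoskeleton Dye, MitoTracker Red and Annexin V Alexa Fluor 680. CellPathfinder machine-learning gating assigned cells to Hoechst high-intensity objects or normal cells, normal cells to healthy, pyknosed or fragmented nuclei, and pyknosed cells to mitotic or apoptotic. Tubulin, mitochondrial-mass and membrane-permeability phenotypes are per cents of healthy-nucleus cells.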"}, "[2]": {"system": "U2OS", "test": "Multiplex assay against U2OS", "format": "toxicity, cell-based", "conditions": "human", "method_in_brief": "as §1"}, "[3]": {"conditions": "12 h, 1 µM, compound concentration 1 uM"}, "[4]": {"conditions": "12 h, 10 µM, compound concentration 10 uM"}, "[5]": {"conditions": "24 h, 1 µM, compound concentration 1 uM"}, "[6]": {"conditions": "24 h, 10 µM, compound concentration 10 uM"}, "[7]": {"conditions": "48 h, 1 µM, compound concentration 1 uM"}, "[8]": {"conditions": "48 h, 10 µM, compound concentration 10 uM"}}, "note": "Values joined by “and” are separate entries in the source; they are usually repeats but may differ in a detail not shown here. Identical values can stand only once."}
{"smiles": "COCCn1c(C)c(C)s/c1=N\\C(=O)C1C(C)(C)C1(C)C", "values": [{"measurement": "Population Apoptotic (%)", "setting": "[1]; [3]", "value": "37% and 41%"}, {"measurement": "Population Fragmented Nuclei (%)", "setting": "[1]; [3]", "value": "10% and 5%"}, {"measurement": "Population Healthy Nuclei (%)", "setting": "[1]; [3]", "value": "77% and 82%"}, {"measurement": "Population Hoechst High Intensity Objects (%)", "setting": "[1]; [3]", "value": "6% and 4%"}, {"measurement": "Population Membrane Permeable-Phenotype (%)", "setting": "[1]; [3]", "value": 0, "unit": "%"}, {"measurement": "Population Mitochondria Different-Phenotype (%)", "setting": "[1]; [3]", "value": "45% and 77%"}, {"measurement": "Population Mitotic Cells (%)", "setting": "[1]; [3]", "value": "62% and 58%"}, {"measurement": "Population Normal (%)", "setting": "[1]; [3]", "value": "93% and 95%"}, {"measurement": "Population Pyknosed Nuclei (%)", "setting": "[1]; [3]", "value": 12, "unit": "%"}, {"measurement": "Population Tubulin-Different-Phenotype (%)", "setting": "[1]; [3]", "value": "29% and 26%"}, {"measurement": "Total Cell Count", "setting": "[1]; [3]", "value": "335 and 304"}, {"measurement": "Population Apoptotic (%)", "setting": "[1]; [4]", "value": "77% and 53%"}, {"measurement": "Population Healthy Nuclei (%)", "setting": "[1]; [4]", "value": "52% and 75%"}, {"measurement": "Population Hoechst High Intensity Objects (%)", "setting": "[1]; [4]", "value": "18% and 11%"}, {"measurement": "Population Membrane Permeable-Phenotype (%)", "setting": "[1]; [4]", "value": 0, "unit": "%"}, {"measurement": "Population Mitochondria Different-Phenotype (%)", "setting": "[1]; [4]", "value": "91% and 72%"}, {"measurement": "Population Mitotic Cells (%)", "setting": "[1]; [4]", "value": "22% and 46%"}, {"measurement": "Population Normal (%)", "setting": "[1]; [4]", "value": "81% and 88%"}, {"measurement": "Population Pyknosed Nuclei (%)", "setting": "[1]; [4]", "value": "13% and 16%"}, {"measurement": "Population Tubulin-Different-Phenotype (%)", "setting": "[1]; [4]", "value": "67% and 38%"}, {"measurement": "Population Apoptotic (%)", "setting": "[1]; [5]", "value": "19% and 35%"}, {"measurement": "Population Fragmented Nuclei (%)", "setting": "[1]; [5]", "value": "7% and 8%"}, {"measurement": "Population Healthy Nuclei (%)", "setting": "[1]; [5]", "value": 81, "unit": "%"}, {"measurement": "Population Hoechst High Intensity Objects (%)", "setting": "[1]; [5]", "value": "4% and 7%"}, {"measurement": "Population Membrane Permeable-Phenotype (%)", "setting": "[1]; [5]", "value": 0, "unit": "%"}, {"measurement": "Population Mitochondria Different-Phenotype (%)", "setting": "[1]; [5]", "value": "26% and 47%"}, {"measurement": "Population Mitotic Cells (%)", "setting": "[1]; [5]", "value": "80% and 64%"}, {"measurement": "Population Normal (%)", "setting": "[1]; [5]", "value": "95% and 92%"}, {"measurement": "Population Pyknosed Nuclei (%)", "setting": "[1]; [5]", "value": "11% and 10%"}, {"measurement": "Population Tubulin-Different-Phenotype (%)", "setting": "[1]; [5]", "value": "20% and 17%"}, {"measurement": "Total Cell Count", "setting": "[1]; [5]", "value": "447 and 383"}, {"measurement": "Population Apoptotic (%)", "setting": "[1]; [6]", "value": "71% and 45%"}, {"measurement": "Population Fragmented Nuclei (%)", "setting": "[1]; [6]", "value": "30% and 11%"}, {"measurement": "Population Healthy Nuclei (%)", "setting": "[1]; [6]", "value": "61% and 75%"}, {"measurement": "Population Hoechst High Intensity Objects (%)", "setting": "[1]; [6]", "value": "15% and 7%"}, {"measurement": "Population Membrane Permeable-Phenotype (%)", "setting": "[1]; [6]", "value": 0, "unit": "%"}, {"measurement": "Population Mitochondria Different-Phenotype (%)", "setting": "[1]; [6]", "value": "53% and 62%"}, {"measurement": "Population Mitotic Cells (%)", "setting": "[1]; [6]", "value": "28% and 54%"}, {"measurement": "Population Normal (%)", "setting": "[1]; [6]", "value": "84% and 92%"}, {"measurement": "Population Pyknosed Nuclei (%)", "setting": "[1]; [6]", "value": "8% and 13%"}, {"measurement": "Population Tubulin-Different-Phenotype (%)", "setting": "[1]; [6]", "value": "36% and 30%"}, {"measurement": "Population Apoptotic (%)", "setting": "[1]; [7]", "value": "20% and 45%"}, {"measurement": "Population Fragmented Nuclei (%)", "setting": "[1]; [7]", "value": "13% and 11%"}, {"measurement": "Population Healthy Nuclei (%)", "setting": "[1]; [7]", "value": "75% and 81%"}, {"measurement": "Population Hoechst High Intensity Objects (%)", "setting": "[1]; [7]", "value": 3, "unit": "%"}, {"measurement": "Population Membrane Permeable-Phenotype (%)", "setting": "[1]; [7]", "value": 0, "unit": "%"}, {"measurement": "Population Mitochondria Different-Phenotype (%)", "setting": "[1]; [7]", "value": "22% and 31%"}, {"measurement": "Population Mitotic Cells (%)", "setting": "[1]; [7]", "value": "79% and 55%"}, {"measurement": "Population Normal (%)", "setting": "[1]; [7]", "value": "96% and 97%"}, {"measurement": "Population Pyknosed Nuclei (%)", "setting": "[1]; [7]", "value": "11% and 7%"}, {"measurement": "Population Tubulin-Different-Phenotype (%)", "setting": "[1]; [7]", "value": "14% and 12%"}, {"measurement": "Total Cell Count", "setting": "[1]; [7]", "value": "649 and 567"}, {"measurement": "Population Apoptotic (%)", "setting": "[1]; [8]", "value": "60% and 38%"}, {"measurement": "Population Fragmented Nuclei (%)", "setting": "[1]; [8]", "value": "18% and 13%"}, {"measurement": "Population Healthy Nuclei (%)", "setting": "[1]; [8]", "value": "73% and 79%"}, {"measurement": "Population Hoechst High Intensity Objects (%)", "setting": "[1]; [8]", "value": "2% and 4%"}, {"measurement": "Population Membrane Permeable-Phenotype (%)", "setting": "[1]; [8]", "value": "2% and 0%"}, {"measurement": "Population Mitochondria Different-Phenotype (%)", "setting": "[1]; [8]", "value": "30% and 46%"}, {"measurement": "Population Mitotic Cells (%)", "setting": "[1]; [8]", "value": "40% and 61%"}, {"measurement": "Population Normal (%)", "setting": "[1]; [8]", "value": "97% and 95%"}, {"measurement": "Population Pyknosed Nuclei (%)", "setting": "[1]; [8]", "value": "8% and 6%"}, {"measurement": "Population Tubulin-Different-Phenotype (%)", "setting": "[1]; [8]", "value": "31% and 24%"}, {"measurement": "Total Cell Count", "setting": "[1]; [8]", "value": "191 and 493"}, {"measurement": "Population Apoptotic (%)", "setting": "[2]; [3]", "value": "88% and 71%"}, {"measurement": "Population Fragmented Nuclei (%)", "setting": "[2]; [3]", "value": "24% and 20%"}, {"measurement": "Population Healthy Nuclei (%)", "setting": "[2]; [3]", "value": "69% and 74%"}, {"measurement": "Population Hoechst High Intensity Objects (%)", "setting": "[2]; [3]", "value": 0, "unit": "%"}, {"measurement": "Population Membrane Permeable-Phenotype (%)", "setting": "[2]; [3]", "value": "8% and 11%"}, {"measurement": "Population Mitochondria Different-Phenotype (%)", "setting": "[2]; [3]", "value": "1% and 3%"}, {"measurement": "Population Mitotic Cells (%)", "setting": "[2]; [3]", "value": "11% and 28%"}, {"measurement": "Population Normal (%)", "setting": "[2]; [3]", "value": "99% and 100%"}, {"measurement": "Population Pyknosed Nuclei (%)", "setting": "[2]; [3]", "value": "6% and 5%"}, {"measurement": "Population Tubulin-Different-Phenotype (%)", "setting": "[2]; [3]", "value": "3% and 5%"}, {"measurement": "Total Cell Count", "setting": "[2]; [3]", "value": "271 and 135"}, {"measurement": "Population Apoptotic (%)", "setting": "[2]; [4]", "value": "73% and 80%"}, {"measurement": "Population Fragmented Nuclei (%)", "setting": "[2]; [4]", "value": "33% and 20%"}, {"measurement": "Population Healthy Nuclei (%)", "setting": "[2]; [4]", "value": "52% and 68%"}, {"measurement": "Population Hoechst High Intensity Objects (%)", "setting": "[2]; [4]", "value": "2% and 0%"}, {"measurement": "Population Membrane Permeable-Phenotype (%)", "setting": "[2]; [4]", "value": "10% and 9%"}, {"measurement": "Population Mitochondria Different-Phenotype (%)", "setting": "[2]; [4]", "value": "4% and 3%"}, {"measurement": "Population Mitotic Cells (%)", "setting": "[2]; [4]", "value": "26% and 20%"}, {"measurement": "Population Normal (%)", "setting": "[2]; [4]", "value": "97% and 100%"}, {"measurement": "Population Pyknosed Nuclei (%)", "setting": "[2]; [4]", "value": "13% and 11%"}, {"measurement": "Population Tubulin-Different-Phenotype (%)", "setting": "[2]; [4]", "value": "5% and 4%"}, {"measurement": "Total Cell Count", "setting": "[2]; [4]", "value": "220 and 135"}, {"measurement": "Population Apoptotic (%)", "setting": "[2]; [5]", "value": "89% and 83%"}, {"measurement": "Population Fragmented Nuclei (%)", "setting": "[2]; [5]", "value": 18, "unit": "%"}, {"measurement": "Population Healthy Nuclei (%)", "setting": "[2]; [5]", "value": "75% and 77%"}, {"measurement": "Population Hoechst High Intensity Objects (%)", "setting": "[2]; [5]", "value": 0, "unit": "%"}, {"measurement": "Population Membrane Permeable-Phenotype (%)", "setting": "[2]; [5]", "value": "5% and 9%"}, {"measurement": "Population Mitochondria Different-Phenotype (%)", "setting": "[2]; [5]", "value": 3, "unit": "%"}, {"measurement": "Population Mitotic Cells (%)", "setting": "[2]; [5]", "value": "10% and 16%"}, {"measurement": "Population Normal (%)", "setting": "[2]; [5]", "value": 99, "unit": "%"}, {"measurement": "Population Pyknosed Nuclei (%)", "setting": "[2]; [5]", "value": "6% and 3%"}, {"measurement": "Population Tubulin-Different-Phenotype (%)", "setting": "[2]; [5]", "value": "2% and 4%"}, {"measurement": "Total Cell Count", "setting": "[2]; [5]", "value": "314 and 157"}]}
